Data: the EternaBench riboswitch data

System: MS2 coat protein
Experiment: apparent Kd, MS2 coat protein; higher = weaker binding; RNA-MaP array; FMN 200 µM where present
How it was run: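 Stalled E. coli RNA polymerase produced the designs on Illumina sequencing-chip clusters. SNAP-549-labelled MS2 coat protein was added from 0.7 or 1.5 nM, doubling to 3 µM, without and then with constant ligand, in 100 mM Tris-HCl pH 7.5, 80 mM KCl, 4 mM MgCl2, BSA, DTT, yeast tRNA and Tween-20. The apparent Kd is the median of filtered per-cluster fits of green signal normalised to red-channel RNA signal and control-cluster median Fmax.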

[1] = designed as: OFF switch for flavin mononucleotide, no ligand
[2] = ligand present: flavin mononucleotide, designed as: OFF switch for flavin mononucleotide
[3] = designed as: ON switch for flavin mononucleotide, no ligand
[4] = ligand present: flavin mononucleotide, designed as: ON switch for flavin mononucleotide

“GAUCAACAUGAGGAUCACCCAUGUGAGGAUAUGAUACUAUGUACUUCGGUACAUAGUAUCAGAAGGCAUGUGGA” was tested. Which “apparent Kd” value [1] did it give?
Its value is 158 nM.

And the “apparent Kd” value [2]?
Its value is 39.4 nM.

How did the “apparent Kd” value [1] turn out when “AAUAACAGAGGAUAUACUGUUUUAUGUGUUUAUUAUUUUGAACAUGAGGAUCACCCAUGUAGAAGGCUGAAUAA” was run?
Its value is 23.9 nM.

What about the “apparent Kd” value [2] of the same sequence?
The value was 21 nM.

For “GUGCUUAACUAGAAGGCCGAUAGCAAAGCUAUCGGAGGAUAUGGGUUCCGGAAACGGACAUGAGGAUCACCCAUGUGGCACAAA”, which “apparent Kd” value [3] is on record?
Its value is 121 nM.

What about the “apparent Kd” value [4] of the same sequence?
Its value is 14.6 nM.

Which results are given for “CAGGUAGACUGAGGAUAUACAAUAAACAGCUAGUCUAUCUAGCUGUCCACAUGAGGAUCACCCAUGUAGAAGGCAGUCUGCCUG”?
apparent Kd [1]: 18.9 nM; apparent Kd [2]: 42 nM

How did the “apparent Kd” value [3] turn out when “CCGCUCGAGCAGAAGGCAAUGAGGGUUAUACAUUGAGGAUAUGCUACGUACGUGGUACAUGAGGAUCACCCAUGUAGCCUAUCU” was run?
Its value is 788 nM.

And the “apparent Kd” value [4]?
The value was 93.4 nM.

For “GGGCCCGGAGGAUAUACAUGAGGAUCACCCAUGUAUCUGGGUCUUAUUGGGCUCGGGUGUAGAAGGCCGGGCCC”, which “apparent Kd” value [1] is on record?
The value was 11.8 nM.

And the “apparent Kd” value [2]?
Its value is 13.8 nM.

With “GGAUCGAGUGUGAGGAUAUACCACUGGAUACAGUGGUAGAAGGCACAUGAGGAUCACCCAUGUCCCUACGAUCC” as the sequence, how does the “apparent Kd” value [1] read?
The value was 32.9 nM.

What about the “apparent Kd” value [2] of the same sequence?
The value was 204 nM.

Which “apparent Kd” value [3] does the source give for “GAUGCUAUCGGAGGAUAUUCAUACCGGAAACGGACAUGAGGAUCACCCAUGUGGCGAAAGCCUUGGGAGAAGGCCGAUAGCAUC” here?
The value was 610 nM.

What about the “apparent Kd” value [4] of the same sequence?
The value was 20.5 nM.

“UUCAUUAACAUGAGGAUCACCCAUGUUGGCCAGUCUCACACCAGAAGGCACGUUGAGCACAACAGUGAGGAUAUGGGUGACAUA” was tested. Which “apparent Kd” value [3] did it give?
The value was 286 nM.

And the “apparent Kd” value [4]?
Its value is 52.9 nM.

Which results are given for “UCAUACGGUGAGGAUAUCUCCACUAAAGUGUGUAGAGAAGGCGCUACAUGAGGAUCACCCAUGUUUAUGGGCAG”?
apparent Kd [1]: 376 nM; apparent Kd [2]: 117 nM

With “GUCCGGCGUGUAGGAUAUGGAUCCGAUUAGGAUCCAGAAGGACAUGAGGAUCACCCAUGUACAUGUAAACAGUCAUCACCGGAU” as the sequence, how does the “apparent Kd” value [1] read?
Its value is 7.5 nM.

And the “apparent Kd” value [2]?
The value was 23.5 nM.

What does the source list for “UAAUAAAACGAUCGGCGAUCCAUACAUGAGGAUCACCCAUGUAGAAGGGACUCUACAAAGUAGAGUCAGGAUAUACAAGAUCGA”?
apparent Kd [1]: 10 nM; apparent Kd [2]: 124 nM

What does the source list for “GAAUAUUCGUUGUACAUGAGGAUCACCCAUGUAACUUGACAUGAGGAUAUGGAUUCUAAUUGGAUCCAGAAGGCAUGAAUAUUC”?
apparent Kd [3]: 48.4 nM; apparent Kd [4]: 21.8 nM

For “GGACGGUUAGUCAGGAUAUGCUCUACCUCGGUAGAGCAGAAGGGACAUGAGGAUCACCCAUGUGAUAACUGUUC”, which “apparent Kd” value [1] is on record?
The value was 27.4 nM.

What about the “apparent Kd” value [2] of the same sequence?
The value was 34.8 nM.

With “AUACAUGAGGAUCACCCAUGUUACUGGGUCUAUAUAGAACGUAGAAGGAUGAUAUUAUAAAUAUCAUAGGAUAUACUAUUUUGU” as the sequence, how does the “apparent Kd” value [1] read?
Its value is 29.9 nM.

And the “apparent Kd” value [2]?
Its value is 35.3 nM.

For “GGAGCACACAUUAACAUGAGGAUCACCCAUGUCAAAAGACAUGAGGAUAUGGAUCCGAAAAGGAUCCAGAAGGCAUAGUGCUCC”, which “apparent Kd” value [3] is on record?
The value was 301 nM.

And the “apparent Kd” value [4]?
The value was 15.7 nM.

How did the “apparent Kd” value [1] turn out when “AUCAAUCGUGUAGGAUAUGCGUGGCGAAGCUAUGCAGAAGGACAUGAGGAUCACCCAUGUCUUUCUGUCUGCGUACAGACAGGA” was run?
The value was 18 nM.

And the “apparent Kd” value [2]?
Its value is 43.4 nM.

How did the “apparent Kd” value [1] turn out when “CAGGUCUGAGGAUAUCCAUCUUCAUACAUGAGGAUCACCCAUGUUUACCUCUGGGUUUUCGGAGAAGGCAGUUUUU” was run?
Its value is 354 nM.

And the “apparent Kd” value [2]?
The value was 397 nM.

“UUACUUCAUGAGAAGGACAUGAGGAUCACCCAUGUAGGAUAUCGUGGGAGACUGGUAUUGAAUCUUCGGAUUCAAUACCUGUCU” was tested. Which “apparent Kd” value [3] did it give?
The value was 59.7 nM.

And the “apparent Kd” value [4]?
The value was 9.3 nM.

For “CGGUACUGAGGAUAUACAUGAGGAUCACCCAUGUGUUCCAGCUAGCGUACUGGCAUUUGUAGAAGGCGGUGCUG”, which “apparent Kd” value [1] is on record?
The value was 16.8 nM.

And the “apparent Kd” value [2]?
The value was 48 nM.

Which “apparent Kd” value [3] does the source give for “UCGUACAUUCGAGGAUAUCGGUGAUAAAUAAUACGAGAAGGCGAUUGUGGGCAUAACGCCUUAGACAUGAGGAUCACCCAUGUA” here?
The value was 75.6 nM.

What about the “apparent Kd” value [4] of the same sequence?
Its value is 51.5 nM.

What does the source list for “UCUAGACAUGAGGAUCACCCAUGUCGAUAUGGCGCAGGAUAUCGGUACUCAUAGAGUACGCGAGAAGGGUGACUUC”?
apparent Kd [3]: 343 nM; apparent Kd [4]: 48.4 nM

How did the “apparent Kd” value [1] turn out when “UGCAUGUAAGGAUAUGCAUCCGCCAAAGAACCGGCGCCACAGCAGAAGGUACAUGAGGAUCACCCAUGUGUCCC” was run?
The value was 15.1 nM.

What about the “apparent Kd” value [2] of the same sequence?
The value was 29.1 nM.

Which results are given for “UUUAUAAUAAGAUCAAUUAAUUAACAUGAGGAUCACCCAUGUGAGGAUAUCAGCUCGUGUAGAGCUGAGAAGGCACAAUAUAAG”?
apparent Kd [1]: 43.8 nM; apparent Kd [2]: 69.3 nM

Which “apparent Kd” value [1] does the source give for “CGUGCGUAUGUGAGGAUAUGCUGGUCCUUGGAUCGGCAGAAGGUACAUGAGGAUCACCCAUGUGGUGUCGUUCU” here?
Its value is 252 nM.

And the “apparent Kd” value [2]?
The value was 292 nM.

Which results are given for “UCCUUCUGUUGAGGAUAUGUAAGACAGCGGCUGCUAUGGCGACACGCUGAUACAGAAGGCAACAUGAGGAUCACCCAUGUUCAA”?
apparent Kd [1]: 19.2 nM; apparent Kd [2]: 145 nM

How did the “apparent Kd” value [2] turn out when “GCGUAAAAUGUAGGAUAUGACACAGGAAACUGGUCAGAAGGACAUGAGGAUCACCCAUGUAAAAUGUUCAAGAAUAACUCAUGC” was run?
The value was 172 nM.

For “AGAUUUGUACAUGAGGAUCACCCAUGUUAAUAGGUGUUUGUCAGAAGGCAUUAAGAGAGAAUUAAUGAGGAUAUGAAGUUUCAU”, which “apparent Kd” value [3] is on record?
The value was 59.2 nM.

And the “apparent Kd” value [4]?
The value was 36.2 nM.
